Calls of active or inactive are those of the source. The calls are words filed in the database; no cut-off is given here.
Columns and labels:
[1] = molecular target: Cannabinoid receptor 2 (Mus musculus) (UniProt P47936); assay: Displacement of [3H]CP55940 from mouse CB2 receptor expressed in HEK293 cells by competition-equilibrium binding analysis; assay type: cell-based
In short: (§1)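 HEK293 cell membranes expressing mouse or human CB2; competition-equilibrium binding against [3H]CP-55,940.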

Monoglyceride lipase = molecular target: T1, Monoglyceride lipase (Homo sapiens, UniProt Q99685); assay: Inhibition of human recombinant His-tagged MGL expressed in Escherichia coli BL21 DE3 cells using AHMMCE as substrate preincubated with enzyme for 15 mins followed by substrate addition and measured after every 15 mins for 3 hrs by fluorescence based assay
T1 sequence (Q99685 whole entry): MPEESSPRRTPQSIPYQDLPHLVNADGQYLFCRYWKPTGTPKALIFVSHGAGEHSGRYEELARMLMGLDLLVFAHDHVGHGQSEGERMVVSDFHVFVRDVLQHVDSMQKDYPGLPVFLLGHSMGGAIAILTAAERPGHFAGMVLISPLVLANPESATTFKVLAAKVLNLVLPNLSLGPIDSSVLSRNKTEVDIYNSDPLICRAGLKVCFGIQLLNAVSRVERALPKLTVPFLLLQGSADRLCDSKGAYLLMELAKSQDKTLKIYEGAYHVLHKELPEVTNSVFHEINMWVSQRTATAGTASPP
In short: (§2)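 Fluorescent enzyme assay in throughput format. Human recombinant FAAH or purified rat FAAH used arachidonoyl 7-amino-4-methylcoumarin amide as substrate; human recombinant MGL was run by a similar fluorometric procedure.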

[2] = molecular target: T2, Fatty-acid amide hydrolase 1 (Rattus norvegicus, UniProt P97612); assay: Inhibition of rat recombinant His/GST-tagged FAAH expressed in Escherichia coli cells using AAMCA as substrate incubated for 15 mins followed by substrate addition and measured after every 20 mins for 4 hrs by fluorescence based assay; in short: as §2
T2 sequence (P97612 whole entry): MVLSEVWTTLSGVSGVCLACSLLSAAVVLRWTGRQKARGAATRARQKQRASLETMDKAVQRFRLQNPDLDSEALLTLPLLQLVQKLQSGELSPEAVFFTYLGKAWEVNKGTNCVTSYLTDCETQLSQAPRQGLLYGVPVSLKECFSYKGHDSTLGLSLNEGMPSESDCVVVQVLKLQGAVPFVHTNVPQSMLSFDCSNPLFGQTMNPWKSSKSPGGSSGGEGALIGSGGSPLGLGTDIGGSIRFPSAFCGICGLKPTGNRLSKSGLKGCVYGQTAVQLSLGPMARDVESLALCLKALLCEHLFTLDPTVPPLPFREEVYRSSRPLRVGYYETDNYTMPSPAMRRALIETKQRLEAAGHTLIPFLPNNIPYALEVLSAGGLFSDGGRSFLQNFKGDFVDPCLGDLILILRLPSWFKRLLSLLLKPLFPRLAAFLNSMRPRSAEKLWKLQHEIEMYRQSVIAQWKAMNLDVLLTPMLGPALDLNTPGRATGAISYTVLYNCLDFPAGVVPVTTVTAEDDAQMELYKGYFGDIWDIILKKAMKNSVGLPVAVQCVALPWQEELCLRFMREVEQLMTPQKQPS

[3] = molecular target: Cannabinoid receptor 2 (Homo sapiens) (UniProt P34972); assay: Displacement of [3H]CP55940 from human CB2 receptor expressed in HEK293 cells by competition-equilibrium binding analysis; assay type: cell-based; in short: as §1
Homo sapiens [4] = organism: Homo sapiens; assay: Selectivity ratio of IC50 for human full length ABHD6 expressed in Escherichia coli cells to IC50 for human recombinant MBP-tagged FAAH expressed in Escherichia coli cells by fluorescence based assay
[5] = molecular target: Cannabinoid receptor 1 (Rattus norvegicus) (UniProt P20272); assay: Displacement of [3H]CP55940 from CB1 receptor in rat brain by competition-equilibrium binding analysis; assay type: tissue-based
In short: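 Rat brain membranes as CB1 source; competition-equilibrium binding against [3H]CP-55,940.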
Target sequence in this assay (P20272 whole entry): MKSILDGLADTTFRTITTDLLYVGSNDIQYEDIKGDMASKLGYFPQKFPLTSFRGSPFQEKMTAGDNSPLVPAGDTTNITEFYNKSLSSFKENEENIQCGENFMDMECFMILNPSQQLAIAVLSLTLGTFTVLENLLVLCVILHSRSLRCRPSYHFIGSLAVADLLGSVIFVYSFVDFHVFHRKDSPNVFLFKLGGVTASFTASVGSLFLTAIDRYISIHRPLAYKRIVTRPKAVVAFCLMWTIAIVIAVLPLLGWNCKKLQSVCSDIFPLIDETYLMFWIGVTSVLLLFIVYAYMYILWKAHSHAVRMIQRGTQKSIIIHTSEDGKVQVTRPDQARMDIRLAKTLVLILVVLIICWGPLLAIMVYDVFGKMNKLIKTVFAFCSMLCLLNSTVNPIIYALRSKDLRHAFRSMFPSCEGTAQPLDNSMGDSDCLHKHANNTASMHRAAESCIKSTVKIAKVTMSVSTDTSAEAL

Homo sapiens [6] = organism: Homo sapiens; assay: Selectivity ratio of IC50 for human recombinant His-tagged MGL expressed in Escherichia coli BL21 DE3 cells to IC50 for human recombinant MBP-tagged FAAH expressed in Escherichia coli cells by fluorescence based assay
[7] = molecular target: Cannabinoid receptor 1 (Rattus norvegicus) (UniProt P20272); assay: Displacement of [3H]CP55940 from CB1 receptor in rat brain by competition-equilibrium binding analysis
Target sequence in this assay (P20272 whole entry, looked up): as the sequence (P20272 whole entry) above

[8] = Selectivity ratio of IC50 for human recombinant His-tagged MGL expressed in Escherichia coli BL21 DE3 cells to IC50 for rat recombinant His/GST-tagged FAAH expressed in Escherichia coli cells by fluorescence based assay
[9] = Selectivity ratio of IC50 for human full length ABHD6 expressed in Escherichia coli cells to IC50 for rat recombinant His/GST-tagged FAAH expressed in Escherichia coli cells by fluorescence based assay
[10] = molecular target: T3, Fatty-acid amide hydrolase 1 (Homo sapiens, UniProt O00519); assay: Inhibition of human recombinant MBP-tagged FAAH expressed in Escherichia coli cells using AAMCA as substrate incubated for 15 mins followed by substrate addition and measured after every 20 mins for 4 hrs by fluorescence based assay; in short: as §2
T3 sequence (O00519 whole entry): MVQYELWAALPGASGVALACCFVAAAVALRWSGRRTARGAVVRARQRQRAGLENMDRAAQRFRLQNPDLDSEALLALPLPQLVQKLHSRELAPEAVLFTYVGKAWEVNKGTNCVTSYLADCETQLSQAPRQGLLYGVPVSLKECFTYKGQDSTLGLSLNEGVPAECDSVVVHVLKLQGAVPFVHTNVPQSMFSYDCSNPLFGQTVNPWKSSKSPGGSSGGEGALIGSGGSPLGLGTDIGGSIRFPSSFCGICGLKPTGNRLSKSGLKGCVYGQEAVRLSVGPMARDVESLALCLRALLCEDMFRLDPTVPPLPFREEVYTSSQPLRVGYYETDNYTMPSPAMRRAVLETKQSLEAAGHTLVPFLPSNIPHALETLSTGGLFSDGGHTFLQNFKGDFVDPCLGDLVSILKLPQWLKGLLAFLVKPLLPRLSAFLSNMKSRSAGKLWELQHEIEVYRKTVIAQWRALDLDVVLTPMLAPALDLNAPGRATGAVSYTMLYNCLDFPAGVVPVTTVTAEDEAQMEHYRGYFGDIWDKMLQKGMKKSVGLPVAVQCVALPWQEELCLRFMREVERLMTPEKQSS

Sequence of Cannabinoid receptor 2 (Homo sapiens) (P34972 whole entry): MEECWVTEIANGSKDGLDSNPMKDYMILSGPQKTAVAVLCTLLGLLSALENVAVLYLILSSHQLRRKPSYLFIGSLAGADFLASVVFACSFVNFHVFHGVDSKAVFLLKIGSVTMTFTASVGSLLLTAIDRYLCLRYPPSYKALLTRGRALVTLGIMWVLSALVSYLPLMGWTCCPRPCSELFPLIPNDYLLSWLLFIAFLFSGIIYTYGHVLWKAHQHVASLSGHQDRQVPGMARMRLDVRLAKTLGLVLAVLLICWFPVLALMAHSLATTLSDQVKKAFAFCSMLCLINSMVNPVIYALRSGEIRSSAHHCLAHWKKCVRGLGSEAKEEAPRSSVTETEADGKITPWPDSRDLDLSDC
Sequence of Cannabinoid receptor 2 (Mus musculus) (P47936 whole entry): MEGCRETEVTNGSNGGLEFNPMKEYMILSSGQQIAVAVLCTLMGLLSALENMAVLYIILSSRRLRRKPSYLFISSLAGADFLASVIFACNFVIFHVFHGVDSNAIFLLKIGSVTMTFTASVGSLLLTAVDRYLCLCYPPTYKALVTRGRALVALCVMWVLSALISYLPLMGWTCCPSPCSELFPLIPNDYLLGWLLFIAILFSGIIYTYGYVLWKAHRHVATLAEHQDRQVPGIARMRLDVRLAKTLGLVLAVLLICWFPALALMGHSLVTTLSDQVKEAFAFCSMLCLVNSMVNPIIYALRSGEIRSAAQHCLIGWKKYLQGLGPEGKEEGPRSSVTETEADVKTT

SMILES	Activity [1]	IC50 (Monoglyceride lipase)	IC50 [2]	Activity [3]	Ratio IC50 (Homo sapiens [4])	Activity [5]	Ratio IC50 (Homo sapiens [6])	Activity [7]	Ratio IC50 [8]	Ratio IC50 [9]	IC50 [10]
O=C(Oc1cccc(N2CCS(=O)(=O)CC2)c1)N1C[C@H]2C[C@@H]1CN2c1ccc(F)cc1	inactive	> 1000 nM	17.1 nM	inactive	> 1000	inactive	> 1000	inactive	> 1000	> 1000	20.3 nM
C[C@H]1CN(c2ccc(F)cc2)CCN1C(=O)Oc1cccc(N2CCS(=O)(=O)CC2)c1	inactive	> 1000 nM	40.5 nM	inactive	> 1000	inactive	> 1000	inactive	> 1000	> 1000	72.9 nM
N#Cc1ccc(N2CCN(C(=O)Oc3cccc(N4CCS(=O)(=O)CC4)c3)CC2)cc1	inactive	> 1000 nM	62.7 nM	inactive	> 1000	inactive	> 1000	inactive	> 1000	> 1000	89.3 nM
O=C(Oc1cccc(N2CCS(=O)(=O)CC2)c1)N1CCN(c2ccc(F)cc2)CC1	inactive	> 1000 nM	12.5 nM	inactive	> 1000	inactive	> 1000	inactive	> 1000	> 1000	20.5 nM
O=C(Oc1cccc(N2CCS(=O)(=O)CC2)c1)N1CCC(c2ccncc2)CC1	inactive	> 1000 nM	75.5 nM	inactive	> 1000	inactive	> 1000	inactive	> 1000	> 1000	132 nM
O=C(Oc1cccc(N2CCS(=O)(=O)CC2)c1)N1CCN(c2ccccn2)CC1	inactive	> 1000 nM	102 nM	inactive	> 1000	inactive	> 1000	inactive	> 1000	> 1000	
CN(C)c1ccc(C2CCN(C(=O)Oc3cccc(N4CCOCC4)c3)CC2)cc1	inactive	> 1000 nM	14.7 nM	inactive	> 1000	inactive	> 1000	inactive	> 1000	> 1000	31 nM
Cc1noc(C2CCN(C(=O)Oc3cccc(N4CCS(=O)(=O)CC4)c3)CC2)n1	inactive	> 1000 nM	120 nM	inactive	> 1000	inactive	> 1000	inactive	> 1000	> 1000	147 nM
O=C(Oc1cccc(N2CCS(=O)(=O)CC2)c1)N1CCC(O)(c2ccccc2)CC1	inactive	> 1000 nM	78.1 nM	inactive	> 1000	inactive	> 1000	inactive	> 1000	> 1000	172 nM
Cc1ccccc1C1CCN(C(=O)Oc2cccc(N3CCS(=O)(=O)CC3)c2)CC1	inactive	> 1000 nM	10.3 nM	inactive	> 1000	inactive	> 1000	inactive	> 1000	> 1000	15.9 nM

Source: ChEMBL document CHEMBL4359929, “Piperidine and piperazine inhibitors of fatty acid amide hydrolase targeting excitotoxic pathology” (Bioorg Med Chem, 2019)
